Here are results for 6 molecules from paper PMC4085604 (Scientific Reports, 2014).

The subject of experiment [1] is BHQ-10-labeled anti-His-tag mAb “8-4-4”. Kind of experiment: Homogeneous His6 detection assay. The format is binding, mouse. Particulars: for phosphorescence response, in words: increasing protein concentration, TRF after 90 s shaking; for detectability within total assay time, in words: total assay time of less than two minutes. Summed up: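 His6-tagged proteins (C- or N-terminal tag, or chemically His6-labeled BSA) in PBS pH 7.4 with 2 mg/mL BSA, or in E. coli lysate. Premixed with EuLH-HHRHH-NH2 donor peptide solution (40 nmol/L), then BHQ-10-labeled antibody solution (80 nmol/L) added. After 90 s shaking, read TRF at ex 370/em 616 nm. Triplicates. LOD is the lowest concentration whose mean exceeds blank plus 3 SD.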

For another experiment, the system named is anti-His-tag mAb “8-4-4”. Type of experiment: binding, mouse. Conditions: inferred from FRET efficiency curve.

For “Bovine serum albumin [BSA, reference compound]”, in experiment [1] (n = 3), the “phosphorescence response, in words” value was “no response”. With HHEHH-NH2, the “affinity to the anti-His-tag antibody, in words” value in the experiment on anti-His-tag mAb “8-4-4” is given as “full loss of affinity to the anti-His-tag antibody”. For the molecule HHHHH-NH2, in the experiment on anti-His-tag mAb “8-4-4”, the “affinity to the anti-His-tag antibody, in words” value was “did not influence the FRET efficiency curve substantially, and therefore also not the affinity”. Still for that read-out and setting: as for HHHHHH-NH2, the entry is “strong and specific interaction between the peptide and the antibody”.

On to “NPP3-His6: recombinant protein with C-terminal His-tag”, for which the “detectability within total assay time, in words” value in experiment [1] was “could be detected highly significantly and semi-quantitatively”.

B1: His6-trigger factor: trigger factor (N-terminal His-tag) (protein, UniProt P0A850 1-432, looked up)
Trigger factor: MQVSVETTQGLGRRVTITIAADSIETAVKSELVNVAKKVRIDGFRKGKVPMNIVAQRYGASVRQDVLGDLMSRNFIDAIIKEKINPAGAPTYVPGEYKLGEDFTYSVEFEVYPEVELQGLEAIEVEKPIVEVTDADVDGMLDTLRKQQATWKEKDGAVEAEDRVTIDFTGSVDGEEFEGGKASDFVLAMGQGRMIPGFEDGIKGHKAGEEFTIDVTFPEEYHAENLKGKAAKFAINLKKVEERELPELTAEFIKRFGVEDGSVEGLRAEVRKNMERELKSAIRNRVKSQAIEGLVKANDIDVPAALIDSEIDVLRRQAAQRFGGNEKQALELPRELFEEQAKRRVVVGLLLGEVIRTNELKADEERVKGLIEEMASAYEDPKEVIEFYSKNKELMDNMRNVALEEQAVEAVLAKAKVTEKETTFNELMNQQA
modifications: N-terminal His6 tag
Regarding B1, the “phosphorescence response, in words” value in experiment [1] (n = 3) is “increasing phosphorescence intensities with increasing protein concentration”. In experiment [1] (mass concentration, sample 50 μL + donor peptide EuLH-HHRHH-NH2 (10 μL, 40 nmol/L) + BHQ-10-mAb (40 μL, 80 nmol/L), PBS pH 7.4 with 2 mg/mL BSA, 90 s, n = 3, background plus 3x SD), the detection limit stood at 39 mg/L. In experiment [1], the “detectability within total assay time, in words” value is “could be detected highly significantly and semi-quantitatively”.
